The source made the active and inactive calls. The rule behind the calls is not given here.
Columns and labels:
[1] = Cytotoxicity against BHK cells after 48 to 96 hrs by MTT assay; assay type: cell-based, Mesocricetus auratus; details: hamster
How it was run: (§1)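 Cell seeding: MDBK at 6 × 10^5 cells/mL in MEM-E with 10% horse serum and 1 mM Na pyruvate; BHK at 1 × 10^6 cells/mL in MEM-E with 10% FBS. Serial compound dilutions, 37 °C, 5% CO2. Viability of mock-infected cells by MTT after 48–96 h; CC50 is the concentration reducing viability by 50%.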

Human alphaherpesvirus 1 = experiment: Antiviral activity against HSV1 KOS infected in african green monkey Vero cells after 3 days by plaque reduction assay; assay type: functional, organism-based; details: Human alphaherpesvirus 1, KOS, 72 h
How it was run: (§2)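 Plaque reduction assay. Vero 76 cells at 2 × 10^5/well, grown overnight to confluence in D-MEM with 10% FBS. Infected 2 h with 50–100 PFU/well, unadsorbed virus removed. Overlay of D-MEM with 1% inactivated FBS and 0.75% methylcellulose, with or without serial compound dilutions. Incubated at 37 °C for 3 days (HSV-1 KOS, CVB-2 Ohio-1) or 5 days (RSV A2). Fixed and stained with crystal violet in 50% ethanol; plaques counted; EC50 by linear regression.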

[2] = Cytotoxicity against MDBK cells after 48 to 96 hrs by MTT assay; assay type: cell-based, Bos taurus; details: cattle, MDBK cells; how it was run: as §1
Yellow fever virus = experiment: Antiviral activity against Yellow fever virus 17D infected in BHK cells assessed as protection from virus-induced cytopathogenicity after 3 to 4 days by MTT method; assay type: functional, organism-based
Vaccinia virus = experiment: Antiviral activity against Vaccinia virus Elstree-Lister infected in african green monkey Vero cells after 3 days by plaque reduction assay; assay type: functional, organism-based; details: Orthopoxvirus vaccinia, 72 h
[3] = Cytotoxicity against african green monkey Vero cells; assay type: cell-based; details: chlorocebus sabaeus
How it was run: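 Vero 76 monolayers exposed to serial compound dilutions, run in parallel on the same 24-well plates as the plaque-reduction assays. CC50 is the concentration reducing viability of mock-infected cells by 50%.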

[4] = tested on: Human immunodeficiency virus 1; experiment: Antiviral activity against HIV1 3B infected in human MT4 cells assessed as protection from virus-induced cytopathogenicity after 4 days by MTT method; assay type: functional, organism-based
How it was run: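 MT-4 cells, 1 × 10^4/well in RPMI with or without serial compound dilutions, infected with HIV-1 IIIB, 100 CCID50 (m.o.i. 0.01). Protection from virus-induced cytopathogenicity read by MTT.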

[5] = Cytotoxicity against human MT4 cells after 96 hrs by MTT assay; assay type: cell-based; details: MT4 cells
How it was run: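 Exponentially growing MT-4 cells at 1 × 10^5 cells/mL in RPMI-1640 with 10% FCS, exposed to serial compound dilutions at 37 °C, 5% CO2. Viability by MTT after 96 h; CC50 is the concentration reducing viability of mock-infected cells by 50%.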

Poliovirus 1 = experiment: Antiviral activity against Polio virus type1 Sabin strain Chat infected in african green monkey Vero cells after 2 days by plaque reduction assay; assay type: functional, organism-based, Human poliovirus 1 strain Sabin; details: Enterovirus C, 48 h
Coxsackievirus B2 = experiment: Antiviral activity against Human coxsackievirus B2 Ohio-1 infected in african green monkey Vero cells after 3 days by plaque reduction assay; assay type: functional, organism-based, Coxsackievirus B2 (strain Ohio-1); details: Enterovirus B, Vero, 72 h; how it was run: as §2
[6] = tested on: Bovine viral diarrhea virus 1; experiment: Antiviral activity against Bovine viral diarrhea virus NADL infected in MDBK cells assessed as protection from virus-induced cytopathogenicity after 3 to 4 days by MTT method; assay type: functional, organism-based, Bovine viral diarrhea virus 1-NADL; details: Bovine viral diarrhea virus isolates and strains, MDBK
How it was run: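 Cytopathogenicity protection assay. MDBK cells at 3 × 10^4/well, grown overnight to confluence. Infected with BVDV NADL at m.o.i. 0.01 in MEM-E with 0.5% inactivated FBS, 1 mM Na pyruvate and 1% kanamycin. Serial compound dilutions added after 1 h. After 3–4 days at 37 °C, viability read by MTT; EC50 is the concentration giving 50% protection.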

[7] = tested on: Vesicular stomatitis virus; experiment: Antiviral activity against VSV Indiana lab infected in african green monkey Vero cells after 2 days by plaque reduction assay; assay type: functional, organism-based
[8] = tested on: Respiratory syncytial virus; experiment: Antiviral activity against RSV A2 infected in african green monkey Vero cells after 5 days by plaque reduction assay; assay type: functional, organism-based; details: human respiratory syncytial virus, A2, Vero, 120 h; how it was run: as §2

Row | Compound | CC50 [1] | EC50 (Human alphaherpesvirus 1) | CC50 [2] | EC50 (Yellow fever virus) | EC50 (Vaccinia virus) | CC50 [3] | Activity [4] | CC50 at 96 h [5] | EC50 (Poliovirus 1) | EC50 (Coxsackievirus B2) | EC50 [6] | Activity [7] | EC50 [8]
1 | O=[N+]([O-])c1ccc(-c2nc3cc(C(F)(F)F)ccc3[nH]2)cc1 | 18 µM | > 45 µM | 6 µM | > 18 µM | 4 µM | 45 µM | inactive | 6 µM | > 45 µM | 12 µM | > 6 µM | inactive | > 45 µM
2 | Nc1nc2c(ncn2COCCO)c(=O)[nH]1 [ACYCLOVIR] | > 100 µM | 3 µM | > 100 µM | > 100 µM | > 100 µM | > 100 µM | – | > 100 µM | > 100 µM | > 100 µM | > 100 µM | – | > 100 µM
3 | COc1ccc(-c2nc3cc(Cl)c(Cl)cc3[nH]2)c(N)c1 | > 100 µM | > 75 µM | 6.5 µM | > 100 µM | > 75 µM | 75 µM | inactive | 3 µM | > 75 µM | > 75 µM | > 6.5 µM | inactive | > 75 µM
4 | CN1CCN(CC(=O)Nc2ccc(-c3nc4cc(Cl)c(Cl)cc4[nH]3)cc2)CC1 | 41 µM | 51 µM | 90 µM | > 41 µM | 6 µM | > 100 µM | inactive | 11 µM | 89 µM | > 100 µM | 4 µM | inactive | –
5 | COc1ccc(-c2nc3cc(C(F)(F)F)ccc3[nH]2)cc1 | > 100 µM | > 15 µM | > 100 µM | > 100 µM | > 15 µM | 15 µM | inactive | 2 µM | > 15 µM | 7 µM | 1 µM | inactive | > 15 µM
6 | C#C[C@@]1(O)[C@H](O)[C@@H](CO)O[C@H]1n1ccc(N)nc1=O [2'-ETHYNYL-D-CYTIDINE] | > 100 µM | > 100 µM | > 100 µM | > 100 µM | > 100 µM | > 100 µM | – | ≥ 100 µM | 23 µM | 27 µM | 38 µM | – | > 100 µM
7 | O=[N+]([O-])c1ccc(-c2nc3ccccc3[nH]2)c([N+](=O)[O-])c1 | > 100 µM | 25 µM | 20 µM | > 100 µM | > 100 µM | > 100 µM | inactive | 7 µM | > 100 µM | 40 µM | > 20 µM | inactive | > 100 µM
8 | Fc1cccc(F)c1-c1nc2cc(C(F)(F)F)ccc2[nH]1 | ≥ 100 µM | > 25 µM | ≥ 100 µM | > 100 µM | > 25 µM | 25 µM | inactive | 100 µM | > 25 µM | > 25 µM | > 100 µM | inactive | > 25 µM
9 | Oc1ccc(-c2nc3cc(Cl)c(Cl)cc3[nH]2)cc1 | 29 µM | > 18 µM | 11 µM | > 29 µM | > 18 µM | 18 µM | inactive | 12 µM | > 18 µM | > 18 µM | > 11 µM | inactive | 7 µM
10 | COc1ccc(-c2nc3cc(Cl)c(Cl)cc3[nH]2)cc1 | 18 µM | 20 µM | 2.5 µM | > 18 µM | > 30 µM | 30 µM | inactive | 1 µM | > 30 µM | 10 µM | > 2.5 µM | inactive | > 30 µM
11 | O=c1cnn([C@@H]2O[C@H](CO)[C@@H](O)[C@H]2O)c(=O)[nH]1 (stereo in doubt; form 1) [6-AZAURIDINE] | – | – | – | – | 11 µM | – | – | – | > 20 µM | – | – | – | 1.2 µM
12 | COc1ccc(-c2nc3cc(C(C)=O)ccc3[nH]2)c(OC)c1 | > 100 µM | > 100 µM | > 100 µM | > 100 µM | > 100 µM | > 100 µM | inactive | > 100 µM | > 100 µM | > 100 µM | 42 µM | inactive | > 100 µM
13 | COc1cc(-c2nc3cc(C(F)(F)F)ccc3[nH]2)cc(OC)c1OC | 31 µM | > 29 µM | 18 µM | > 31 µM | > 29 µM | 29 µM | inactive | 4 µM | > 29 µM | 11 µM | > 18 µM | inactive | > 29 µM
14 | NC(=O)c1ncn([C@@H]2O[C@H](CO)[C@@H](O)[C@H]2O)n1 [RIBAVIRIN] | > 100 µM | > 100 µM | > 100 µM | > 100 µM | > 100 µM | > 100 µM | – | – | > 100 µM | > 100 µM | – | – | 7 µM
15 | C[C@@]1(O)[C@H](O)[C@@H](CO)O[C@H]1n1cnc2c(=O)[nH]c(N)nc21 [2'-B-METHYL-GUANOSINE] | 90 µM | > 100 µM | > 100 µM | 1.8 µM | > 100 µM | > 100 µM | – | > 100 µM | > 100 µM | 20 µM | – | – | > 100 µM
